Experimental data pooled from the literature.
Compare with care: the assays were run in different laboratories.
SLC22A11: Solute carrier family 22 member 11 (SLC22A11, Homo sapiens, UniProt Q9NSA0)
GIPR: Gastric inhibitory polypeptide receptor (GIPR, Homo sapiens, UniProt P48546)

| Structure (SMILES) | target | read-out | mode | technique | tested at | quantity | result |
| --- | --- | --- | --- | --- | --- | --- | --- |
| Cn1c(=O)c2[nH]cnc2n(C)c1=O | SLC22A11 | transporter uptake | inhibitor |  | 25 µM | inhibition | 81.6% |
| CN1CCC[C@H]1c1cccnc1 | Delta-type opioid receptor (OPRD1, Homo sapiens, UniProt P41143) | ligand displacement |  |  | 50 µM | inhibition | -7.8% |
| [2H]c1c([2H])c([C@]2([2H])CCCN2C(=O)C(C)(C)Oc2ccc3cn[nH]c3c2)c([2H])c([2H])c1C([2H])([2H])[2H] | Receptor tyrosine-protein kinase erbB-2 (ERBB2, Homo sapiens, UniProt P04626) | binding |  | competition with immobilised ligand | 1 µM | remaining binding | 83% |
| CC(C)CC(=O)OC[C@H]1O[C@@](C#N)(c2ccc3c(N)ncnn23)[C@H](O)[C@@H]1O | Alpha-2A adrenergic receptor (ADRA2A, Homo sapiens, UniProt P08913) | cell-free assay |  |  | 20 µM | inhibition | 6% |
| CC[C@H](C)[C@H](NC(=O)[C@H](CO)NC(=O)[C@H](Cc1ccc(O)cc1)NC(=O)[C@H](CC(=O)O)NC(=O)[C@H](CO)NC(=O)[C@@H](NC(=O)[C@H](Cc1ccccc1)NC(=O)[C@@H](NC(=O)CNC(=O)[C@H](CCC(=O)O)NC(=O)CCNC(=O)C1(c2ccc(Cl)cc2)CCOCC1)[C@@H](C)O)[C@@H](C)CC)C(=O)N[C@@H](C)C(=O)N[C@@H](CCSC)C(=O)N[C@@H](CC(=O)O)C(=O)N[C@@H](CCCCN)C(=O)N[C@H](C(=O)N[C@@H](Cc1c[nH]cn1)C(=O)N[C@@H](CCC(N)=O)C(=O)N[C@@H](CCC(N)=O)C(=O)N[C@@H](CC(=O)O)C(=O)N[C@@H](Cc1ccccc1)C(=O)N[C@H](C(=O)N[C@@H](CC(N)=O)C(=O)N[C@@H](Cc1c[nH]c2ccccc12)C(=O)N[C@@H](CC(C)C)C(=O)N[C@@H](CC(C)C)C(=O)N[C@@H](C)C(=O)N[C@@H](CCC(N)=O)C(=O)NCC(=O)N1CCC[C@H]1C(=O)N[C@@H](CO)C(=O)N[C@@H](CO)C(=O)NCC(=O)N[C@@H](C)C(=O)N1CCC[C@H]1C(=O)N1CCC[C@H]1C(=O)N1CCC[C@H]1C(=O)N[C@@H](CO)C(=O)N[C@@H](CCCCN)C(N)=O)C(C)C)[C@@H](C)CC | GIPR | β-arrestin recruitment | agonist |  |  | Emax | 14% |
| CCCCCCCCCc1ccc(OCCOCCOCCOCCOCCOCCOCCOCCOCCO)cc1 | SLC22A11 | transporter uptake | inhibitor |  | 25 µM | inhibition | 79.9% |
| CC[C@H](C)[C@H](NC(=O)[C@H](CO)NC(=O)[C@H](Cc1ccc(O)cc1)NC(=O)[C@H](CC(=O)O)NC(=O)[C@H](CO)NC(=O)[C@@H](NC(=O)[C@H](Cc1ccccc1)NC(=O)[C@@H](NC(=O)CNC(=O)[C@H](CCC(=O)O)NC(=O)[C@@H](C)NC(=O)[C@@H](N)Cc1ccc(O)cc1)[C@@H](C)O)[C@@H](C)CC)C(=O)N[C@@H](C)C(=O)N[C@@H](CCSC)C(=O)N[C@@H](CC(=O)O)C(=O)N[C@@H](CCCCN)C(=O)N[C@H](C(=O)N[C@@H](Cc1c[nH]cn1)C(=O)N[C@@H](CCC(N)=O)C(=O)N[C@@H](CCC(N)=O)C(=O)N[C@@H](CC(=O)O)C(=O)N[C@@H](Cc1ccccc1)C(=O)N[C@H](C(=O)N[C@@H](CC(N)=O)C(=O)N[C@@H](Cc1c[nH]c2ccccc12)C(=O)N[C@@H](CC(C)C)C(=O)N[C@@H](CC(C)C)C(=O)N[C@@H](C)C(=O)N[C@@H](CCC(N)=O)C(=O)NCC(=O)N1CCC[C@H]1C(=O)N[C@@H](CO)C(=O)N[C@@H](CO)C(=O)NCC(=O)N[C@@H](C)C(=O)N1CCC[C@H]1C(=O)N1CCC[C@H]1C(=O)N1CCC[C@H]1C(=O)N[C@@H](CO)C(=O)N[C@@H](CCCCN)C(N)=O)C(C)C)[C@@H](C)CC | GIPR | β-arrestin recruitment | agonist |  |  | Emax | 103% |
| c1cncc([C@@H]2CCCN2)c1 | 5-hydroxytryptamine receptor 3A (HTR3A, Homo sapiens, UniProt P46098) | ligand displacement |  | radioligand | 50 µM | inhibition | -3.09% |
